High-throughput results: PubChem BioAssay, Broad Institute
SIRT5 inh – sirtuin-5 (human) deacylase inhibition. hit rate 1.1% among 330,000. inhibition, % at 15 µM. AID 652115. Purified SirT5, succinyl-peptide AMC, trypsin-coupled fluorescence; in the data active = inhibition above about 15%; inconclusive = no clear call, values can overlap the other calls
Target sequence (Q9NXA8 whole entry, looked up): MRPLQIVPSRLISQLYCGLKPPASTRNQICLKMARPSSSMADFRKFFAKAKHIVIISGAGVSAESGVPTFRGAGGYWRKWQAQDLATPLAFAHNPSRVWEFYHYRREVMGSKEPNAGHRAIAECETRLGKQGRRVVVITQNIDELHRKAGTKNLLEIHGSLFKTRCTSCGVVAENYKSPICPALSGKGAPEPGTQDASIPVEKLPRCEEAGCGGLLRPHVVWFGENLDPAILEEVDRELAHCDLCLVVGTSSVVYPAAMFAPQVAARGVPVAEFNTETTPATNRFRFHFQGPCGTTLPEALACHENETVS
F508del corr – correctors of CFTR F508del function in bronchial epithelial cells; CFBE cells, YFP halide quenching; stimulated with forskolin plus potentiator P3; % fluorescence drop versus neutral controls; activity (quench increase), % at 7.58 µM; hit rate 0.36% among 350,000; AID 720511;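 active = mean added fluorescence quench of at least 8% versus neutral control, with both replicates also reaching 8%; inconclusive = only one of the mean or replicate conditions met; inactive = mean below 8% and not both replicates reaching 8%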;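 note: cells transiently co-express mutant CFTR-F508del with the halide-sensitive YFP; corrector assay measuring rescue of mutant channel to the surface after 24 h compound exposure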
rRNA inh HTS – selective bacterial rRNA inhibition in E. coli. GFP signal change (wild-type ribosome), % (concentration not given with the values). E. coli WT GFP vs humanized-ribosome RFP mutants, fluorescence, 24 h; stronger effect = lower value; DMSO median 0, no signal -100. AID 720706. hit rate 1.6% among 350,000;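 active = significant combined selectivity score with lowered wild-type GFP, culture density cut under 30%, mutant RFP and density less affected; inactive = any of these conditions unmet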
S100A4 inh HTS – blocks human S100A4 binding to myosin IIA peptide. P26447. hit rate 0.14% among 360,000. S100A4/TAMRA-MyoIIA peptide fluorescence polarization. inhibition, % at 10.7 µM;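 active = mean inhibition of at least 70% across replicates, with every replicate also reaching that level; inconclusive = mean inhibition reaches 70% but some replicates fall short; inactive = mean inhibition below 70%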
Target sequence (P26447 whole entry, looked up): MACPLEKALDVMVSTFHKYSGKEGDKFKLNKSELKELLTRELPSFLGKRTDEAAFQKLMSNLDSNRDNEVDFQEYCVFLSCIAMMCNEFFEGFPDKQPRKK
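Material: S100A4 monomer protein / Buffer or medium: 50 mM HEPES pH 7.2, 10 mM CaCl2, 100 mM KCl / Times: 5 min incubation before reading / Benchmarks: neutral control DMSO, positive control TFP / Reagent: labelled myosin peptide probe, 5 nM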
ERAP1 inh – inhibitors of human ERAP1 aminopeptidase; Q9NZ08; inhibition, % at 10.7 µM; hit rate 0.15% among 340,000; AID 652197; recombinant ERAP1, Leu-AMC fluorescence, 60 min;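 active = mean replicate inhibition of at least 30%, or all replicates individually reaching that 30% level; inactive = mean below 30% and not every replicate reaching it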;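 note: 0% = neutral control wells and 100% = L-leucinethiol positive control wells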
Numbers without * were called inactive; ? = inconclusive; . = not tested or not shown. Shown are actives, neighbours in structure and some others; about 3.1% of the full set was active somewhere.

SMILES | SIRT5 inh | F508del corr | rRNA inh HTS | S100A4 inh HTS | ERAP1 inh
Cc1sc(NC(=S)NC(=O)c2ccco2)c(C(N)=O)c1C | -5.2 | -4.3 | 2.8 | 8.6 | 1.7
O=C(NCc1ccc(Cl)cc1)c1n[nH]c([N+](=O)[O-])c1Cl | -0.5 | -5.2 | -14.8* | -0.8 | 3.3
CC(=O)N1c2ccc(S(=O)(=O)N3CCC(C(=O)Nc4ccccn4)CC3)cc2CC1C (stereo unspecified) | -0.6 | -2.7 | -1.5 | 5.2 | -1.1
O=C1N[C@@H](Cc2ccccc2)[C@@H](c2ccco2)O1 | 45.0* | 0.3 | 4.4 | 1.9 | 12.3
CNC[C@H]1Oc2c(NC(=O)Nc3ccc(C(F)(F)F)cc3)cccc2C(=O)N([C@@H](C)CO)C[C@H]1C | 7.7 | -3.5 | -57.8 | 93.3* | 0.1
C[C@H]1CN([C@@H](C)CO)C(=O)c2cccc(NS(=O)(=O)c3ccccc3)c2O[C@@H]1CN(C)C(=O)Nc1ccccc1 | -1.2 | -2.5 | -0.5 | 5.6 | -1.9
CC(=O)N(C)C[C@@H]1Oc2ncc(-c3ccccc3C)cc2C(=O)N([C@H](C)CO)C[C@H]1C | 32.3* | 3.6 | 3.6 | 1.0 | -4.4
COCc1cn(CC[C@H]2CC[C@H](NC(=O)Nc3ccccc3)[C@H](CO)O2)nn1 | 1.3 | -1.8 | 1.8 | 24.0 | -3.0
Cc1cc(C)nc(N/N=C/c2ccccc2)n1 | 1.8 | -1.8 | 16.4 | 5.9 | 2.2
CC(C)CC#Cc1ccc2c(c1)O[C@@H](CN(C)Cc1ccccc1F)[C@H](C)CN([C@H](C)CO)S2(=O)=O | 22.0* | 0.2 | -3.4 | -1.0 | -0.3
S=C(NCc1ccco1)Nc1ccc(Br)cc1Cl | -8.1 | -1.9 | -37.1* | -1.1 | -1.1
CCNC(=O)[C@@H]1[C@@H](CO)[C@@H]2Cn3c(ccc(-c4cccc(F)c4)c3=O)[C@H]1N2C(=O)c1ccccn1 | -6.8 | -1.5 | 0.4 | 1.5 | 0.0
C[C@@H]1CN([C@H](C)CO)C(=O)c2cc(NC(=O)Nc3cccc4ccccc34)ccc2O[C@@H](C)CCCCO[C@H]1CN(C)C | . | 1.6 | . | . | .
C[C@H](CO)N1C[C@H](C)[C@@H](CN(C)Cc2ccccc2)Oc2c(NC(=O)c3ccc(-c4nccs4)cc3)cccc2C1=O | 5.3 | 1.3 | -7.8 | -0.7 | -5.1
COc1ccccc1NC(=O)NCCc1c[nH]c2ccccc12 | . | -5.7 | -21.8* | 5.7 | -2.7
Nc1ncccc1OCc1ccc(Cl)c(Cl)c1 | -0.5 | -0.2 | -21.3* | 3.8 | -1.1
O=C(c1cc(-c2ccccc2Cl)nc2ccccc12)N1CCN(c2ccccc2O)CC1 | 8.0 | 3.5 | -6.6 | -22.9 | -1.5
Cc1cc(Cl)n2ncc(-c3ccccc3)c2n1 | -1.3 | -0.9 | -32.5* | -2.5 | 7.2
CO[C@@H]1CN(C)C(=O)c2cc(NC(=O)CC(F)(F)F)ccc2OC[C@H](C)N(S(=O)(=O)c2cn(C)cn2)C[C@@H]1C | 15.7* | -2.4 | 0.5 | 27.4 | -0.4
CC1=CC(C)(C)N2C(=O)C(=O)c3cc(OC(=O)c4ccco4)cc1c32 | -0.3 | 5.4 | -23.4* | 1.7 | 1.1
C[C@@H]1CN([C@@H](C)CO)C(=O)c2c(c3ccccc3n2C)-c2ccccc2CO[C@@H]1CN(C)Cc1ccc2c(c1)OCO2 | 20.2* | 5.9 | 2.9 | 29.5 | -2.6
Cc1cccn2cc(-c3cccc(NC(=O)c4cccs4)c3)nc12 | 0.9 | -3.8 | -34.5 | -3.1 | 3.9
CN(C)C(=O)c1cccc(-c2ccc3c(c2)[C@H]2[C@H](CCN2C(=O)c2ccccc2)[C@@H](CO)N3C)c1 | 15.2* | -3.4 | -9.6 | 32.9 | -2.8
O=C(C[C@H]1CC[C@@H]2[C@H](COC[C@H](O)CN2C(=O)c2cnccn2)O1)NCc1ccccc1 | -2.8 | -2.4 | 4.5 | 7.6 | 1.8
Cc1ccc2nc(Cl)c3cc(C(=O)N(CCN(C)C)Cc4ccco4)sc3c2c1 | -1.3 | 1.2 | -15.9 | -9.0 | 4.6
